Reference: ChEMBL document CHEMBL4257453, “Identification of karanjin isolated from the Indian beech tree as a potent CYP1 enzyme inhibitor with cellular efficacy via screening of a natural product repository” (Medchemcomm, 2018)

How the values were obtained:
CYP1A1 [1] = molecular target: T1, CYP1A1 (Homo sapiens, UniProt P04798); assay: Inhibition of recombinant human CYP1A1 expressed in baker's yeast-derived microsomes (Sacchrosomes) at 10 uM using 7-ethoxyresorufin substrate by EROD assay relative to control; conditions: probe 7-ethoxyresorufin
T1 sequence (P04798 whole entry): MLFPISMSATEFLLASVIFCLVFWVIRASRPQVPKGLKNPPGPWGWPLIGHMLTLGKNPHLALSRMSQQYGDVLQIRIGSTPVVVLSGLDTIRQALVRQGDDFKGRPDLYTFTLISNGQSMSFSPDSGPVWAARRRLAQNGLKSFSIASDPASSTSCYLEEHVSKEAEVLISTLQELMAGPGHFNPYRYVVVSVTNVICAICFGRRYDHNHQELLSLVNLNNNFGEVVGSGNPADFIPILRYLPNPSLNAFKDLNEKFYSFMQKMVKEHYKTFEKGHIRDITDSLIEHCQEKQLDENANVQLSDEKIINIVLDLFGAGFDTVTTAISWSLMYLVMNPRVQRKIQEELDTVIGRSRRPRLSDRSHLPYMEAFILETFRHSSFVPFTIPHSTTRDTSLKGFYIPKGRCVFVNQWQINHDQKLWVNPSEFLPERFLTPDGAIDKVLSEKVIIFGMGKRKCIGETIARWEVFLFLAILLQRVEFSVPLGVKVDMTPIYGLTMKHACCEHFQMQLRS
Summary of the method: (§1)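 Yeast microsomes carrying recombinant CYP (Sacchrosomes). Substrates per isoform are 7-ethoxyresorufin, 3-cyano-7-ethoxycoumarin, EOMCC or dibenzylfluorescein, read as endpoint fluorescence. Background from compound-only wells without enzyme is subtracted. Independent triplicate runs; α-naphthoflavone positive control.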

CYP3A4 = CYP3A4 (Homo sapiens, UniProt P08684); assay: Inhibition of recombinant human CYP3A4 expressed in baker's yeast-derived microsomes (Sacchrosomes) at 10 uM using dibenzylfluorescein substrate by EROD assay relative to control; type: ADME; conditions: probe dibenzylfluorescein
Sequence of CYP3A4 (P08684 whole entry): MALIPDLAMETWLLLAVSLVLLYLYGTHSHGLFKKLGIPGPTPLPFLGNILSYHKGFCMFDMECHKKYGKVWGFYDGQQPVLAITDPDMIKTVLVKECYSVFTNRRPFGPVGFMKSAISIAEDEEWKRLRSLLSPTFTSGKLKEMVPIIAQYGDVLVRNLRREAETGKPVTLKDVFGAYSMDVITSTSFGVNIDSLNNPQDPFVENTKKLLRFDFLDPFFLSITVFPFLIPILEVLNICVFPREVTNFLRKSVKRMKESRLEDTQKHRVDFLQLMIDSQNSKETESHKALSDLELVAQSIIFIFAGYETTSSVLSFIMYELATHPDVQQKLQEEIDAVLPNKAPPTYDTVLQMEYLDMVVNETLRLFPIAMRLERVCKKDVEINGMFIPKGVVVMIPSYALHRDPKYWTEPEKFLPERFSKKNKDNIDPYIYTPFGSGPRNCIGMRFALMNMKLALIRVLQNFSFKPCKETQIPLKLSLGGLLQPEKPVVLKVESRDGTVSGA
Summary of the method: as §1, with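 “(Sacchrosomes). […]” for “(Sacchrosomes).”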

Cytochrome P450 2C19 = Cytochrome P450 2C19 (Homo sapiens, UniProt P33261); assay: Inhibition of human recombinant CYP2C19 expressed in HEK293 cells using 3-cyano-7-ethoxycoumarin substrate substrate preincubated for 30 mins followed by substrate addition and measured after 60 mins by fluorescence assay relative to control; type: ADME, cell-based
Sequence of Cytochrome P450 2C19 (P33261 whole entry): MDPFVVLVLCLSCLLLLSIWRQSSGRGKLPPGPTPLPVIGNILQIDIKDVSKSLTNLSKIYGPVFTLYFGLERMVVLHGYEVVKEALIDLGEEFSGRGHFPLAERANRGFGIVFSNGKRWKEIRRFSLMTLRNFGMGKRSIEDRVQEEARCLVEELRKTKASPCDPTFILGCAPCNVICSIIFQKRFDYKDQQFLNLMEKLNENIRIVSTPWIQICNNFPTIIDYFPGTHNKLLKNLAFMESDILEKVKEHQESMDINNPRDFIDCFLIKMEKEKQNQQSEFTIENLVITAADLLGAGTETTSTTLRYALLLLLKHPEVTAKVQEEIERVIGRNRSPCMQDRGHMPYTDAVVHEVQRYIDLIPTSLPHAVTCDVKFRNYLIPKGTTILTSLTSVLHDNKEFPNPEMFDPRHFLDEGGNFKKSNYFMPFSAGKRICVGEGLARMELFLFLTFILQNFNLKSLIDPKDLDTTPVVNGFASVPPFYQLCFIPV
Summary of the method: (§2)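 HEK293 cells adapted to suspension and transiently transfected with pcDNA3.1 plasmids carrying the individual CYP; 100×10^3 cells per well in triplicate. […] Fluorogenic substrate is then added at 5 μM and fluorescence read for 60 min.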

CYP2D6 = CYP2D6 (Homo sapiens, UniProt P10635); assay: Inhibition of recombinant human CYP2D6 expressed in baker's yeast-derived microsomes (Sacchrosomes) at 10 uM using 7-ethoxy-methyloxy-3-cyanocoumarin substrate by EROD assay relative to control; type: ADME; conditions: probe 7-ethoxy-methyloxy-3-cyanocoumarin
Sequence of CYP2D6 (P10635 whole entry): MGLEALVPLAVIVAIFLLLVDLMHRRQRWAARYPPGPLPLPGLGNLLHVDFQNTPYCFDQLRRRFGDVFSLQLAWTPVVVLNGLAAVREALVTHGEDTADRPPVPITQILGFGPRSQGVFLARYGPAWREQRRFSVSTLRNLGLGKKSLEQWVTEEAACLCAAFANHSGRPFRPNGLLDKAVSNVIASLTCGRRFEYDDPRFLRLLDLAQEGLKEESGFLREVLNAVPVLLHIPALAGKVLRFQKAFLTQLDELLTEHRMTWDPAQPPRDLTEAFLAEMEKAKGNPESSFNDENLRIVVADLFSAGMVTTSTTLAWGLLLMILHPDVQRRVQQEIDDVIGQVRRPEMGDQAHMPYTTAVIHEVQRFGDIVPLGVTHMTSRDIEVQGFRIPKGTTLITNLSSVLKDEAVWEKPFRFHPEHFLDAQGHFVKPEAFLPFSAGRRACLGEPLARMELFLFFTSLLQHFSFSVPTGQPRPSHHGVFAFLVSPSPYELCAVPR
Summary of the method: as §1, with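 “(Sacchrosomes). […]” for “(Sacchrosomes).”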

CYP2C9 = CYP2C9 (Homo sapiens, UniProt P11712); assay: Inhibition of recombinant human CYP2C9 expressed in baker's yeast-derived microsomes (Sacchrosomes) at 10 uM using 3-cyano-7-ethoxycoumarin substrate by EROD assay relative to control; type: ADME; conditions: probe 3-cyano-7-ethoxycoumarin
Sequence of CYP2C9 (P11712 whole entry): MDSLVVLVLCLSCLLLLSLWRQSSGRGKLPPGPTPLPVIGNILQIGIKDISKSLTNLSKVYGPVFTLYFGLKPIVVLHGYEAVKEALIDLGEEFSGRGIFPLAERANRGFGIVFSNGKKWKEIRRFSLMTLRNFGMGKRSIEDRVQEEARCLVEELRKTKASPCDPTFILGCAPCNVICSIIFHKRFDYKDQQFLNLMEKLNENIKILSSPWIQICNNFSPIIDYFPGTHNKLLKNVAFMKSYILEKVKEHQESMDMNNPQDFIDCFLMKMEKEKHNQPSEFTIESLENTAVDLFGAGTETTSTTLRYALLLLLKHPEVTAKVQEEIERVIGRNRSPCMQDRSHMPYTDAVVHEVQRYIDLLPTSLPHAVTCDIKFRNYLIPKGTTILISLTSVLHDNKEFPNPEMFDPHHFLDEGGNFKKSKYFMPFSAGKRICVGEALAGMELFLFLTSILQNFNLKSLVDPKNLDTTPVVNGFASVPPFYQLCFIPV
Summary of the method: as §1, with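 “(Sacchrosomes). […]” for “(Sacchrosomes).”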

Cytochrome P450 2C9 = Cytochrome P450 2C9 (Homo sapiens, UniProt P11712); assay: Inhibition of human recombinant CYP2C9 expressed in HEK293 cells using 3-cyano-7-ethoxycoumarin substrate substrate preincubated for 30 mins followed by substrate addition and measured after 60 mins by fluorescence assay relative to control; type: ADME, cell-based; summary of the method: as §2
Sequence of Cytochrome P450 2C9 (P11712 whole entry): as above

CYP2C19 = CYP2C19 (Homo sapiens, UniProt P33261); assay: Inhibition of recombinant human CYP2C19 expressed in baker's yeast-derived microsomes (Sacchrosomes) at 10 uM using 3-cyano-7-ethoxycoumarin substrate by EROD assay relative to control; type: ADME; conditions: probe 3-cyano-7-ethoxycoumarin
Sequence of CYP2C19 (P33261 whole entry): as the sequence (P33261 whole entry) above
Summary of the method: as §1, with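 “(Sacchrosomes). […]” for “(Sacchrosomes).”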

CYP1A2 = molecular target: T2, CYP1A2 (Homo sapiens, UniProt P05177); assay: Inhibition of recombinant human CYP1A2 expressed in baker's yeast-derived microsomes (Sacchrosomes) at 10 uM using 3-cyano-7-ethoxycoumarin substrate by EROD assay relative to control; type: ADME; conditions: probe 3-cyano-7-ethoxycoumarin; summary of the method: as §1
T2 sequence (P05177 whole entry): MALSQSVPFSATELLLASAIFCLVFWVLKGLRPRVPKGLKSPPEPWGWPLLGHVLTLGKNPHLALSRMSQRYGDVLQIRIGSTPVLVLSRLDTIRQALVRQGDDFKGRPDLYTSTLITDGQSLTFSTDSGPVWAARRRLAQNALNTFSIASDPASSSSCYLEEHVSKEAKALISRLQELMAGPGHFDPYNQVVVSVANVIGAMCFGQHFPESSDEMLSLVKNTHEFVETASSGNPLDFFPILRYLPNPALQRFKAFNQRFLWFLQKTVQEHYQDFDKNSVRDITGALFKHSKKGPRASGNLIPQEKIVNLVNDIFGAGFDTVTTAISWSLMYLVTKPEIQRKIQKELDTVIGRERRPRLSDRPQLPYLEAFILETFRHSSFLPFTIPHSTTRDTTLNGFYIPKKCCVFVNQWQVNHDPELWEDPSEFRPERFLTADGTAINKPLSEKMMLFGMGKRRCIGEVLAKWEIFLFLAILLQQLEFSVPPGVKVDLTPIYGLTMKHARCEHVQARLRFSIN

Cytochrome P450 2D6 = Cytochrome P450 2D6 (Homo sapiens, UniProt P10635); assay: Inhibition of human recombinant CYP2D6 expressed in HEK293 cells using 7-ethoxy-methyloxy-3-cyanocoumarin substrate substrate preincubated for 30 mins followed by substrate addition and measured after 60 mins by fluorescence assay relative to control; type: ADME, cell-based; summary of the method: as §2
Sequence of Cytochrome P450 2D6 (P10635 whole entry): as the sequence (P10635 whole entry) above

Cytochrome P450 1B1 = molecular target: T3, Cytochrome P450 1B1 (Homo sapiens, UniProt Q16678); assay: Inhibition of human recombinant CYP1B1 expressed in HEK293 cells using 7-ethoxyresorufin substrate substrate preincubated for 30 mins followed by substrate addition and measured after 60 mins by fluorescence assay relative to control; type: ADME, cell-based; summary of the method: as §2
T3 sequence (Q16678 whole entry): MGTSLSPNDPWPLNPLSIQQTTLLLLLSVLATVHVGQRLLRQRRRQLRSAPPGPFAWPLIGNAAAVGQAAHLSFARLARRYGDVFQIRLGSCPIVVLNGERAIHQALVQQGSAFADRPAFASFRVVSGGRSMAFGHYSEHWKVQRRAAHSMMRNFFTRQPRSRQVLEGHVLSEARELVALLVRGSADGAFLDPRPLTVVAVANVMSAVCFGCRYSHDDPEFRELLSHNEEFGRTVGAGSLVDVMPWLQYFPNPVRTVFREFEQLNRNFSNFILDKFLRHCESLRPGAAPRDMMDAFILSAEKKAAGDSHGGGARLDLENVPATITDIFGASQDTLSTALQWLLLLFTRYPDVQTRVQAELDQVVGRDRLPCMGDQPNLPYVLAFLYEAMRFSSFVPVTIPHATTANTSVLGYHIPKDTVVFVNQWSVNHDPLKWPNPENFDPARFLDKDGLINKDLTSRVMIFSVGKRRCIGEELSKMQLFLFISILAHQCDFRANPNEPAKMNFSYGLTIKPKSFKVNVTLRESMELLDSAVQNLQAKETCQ

CYP1A1 [2] = molecular target: T1, CYP1A1; assay: Inhibition of human recombinant CYP1A1 expressed in HEK293 cells at 10 uM using 7-ethoxyresorufin substrate preincubated for 30 mins followed by substrate addition and measured after 60 mins by fluorescence assay relative to control; type: cell-based; conditions: HEK293 cells expressing human recombinant CYP1A1, probe 7-ethoxyresorufin; summary of the method: as §2
Cytochrome P450 1A1 = molecular target: T4, Cytochrome P450 1A1 (Homo sapiens, UniProt P04798); assay: Inhibition of human recombinant CYP1A1 expressed in HEK293 cells using 7-ethoxyresorufin substrate preincubated for 30 mins followed by substrate addition and measured after 60 mins by fluorescence assay relative to control; type: cell-based; summary of the method: as §2
T4 sequence (P04798 whole entry): T1 sequence (P04798 whole entry)

Cytochrome P450 1A2 = molecular target: T5, Cytochrome P450 1A2 (Homo sapiens, UniProt P05177); assay: Inhibition of human recombinant CYP1A2 expressed in HEK293 cells using 3-cyano-7-ethoxycoumarin substrate preincubated for 30 mins followed by substrate addition and measured after 60 mins by fluorescence assay relative to control; type: ADME, cell-based; summary of the method: as §2
T5 sequence (P05177 whole entry): T2 sequence (P05177 whole entry)

CYP1B1 = molecular target: T6, CYP1B1 (Homo sapiens, UniProt Q16678); assay: Inhibition of recombinant human CYP1B1 expressed in baker's yeast-derived microsomes (Sacchrosomes) at 10 uM using 7-ethoxyresorufin substrate by EROD assay relative to control; type: ADME; conditions: probe 7-ethoxyresorufin
T6 sequence (Q16678 whole entry): T3 sequence (Q16678 whole entry)
Summary of the method: as §1, with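 “(Sacchrosomes). […]” for “(Sacchrosomes).”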

Cytochrome P450 3A4 = Cytochrome P450 3A4 (Homo sapiens, UniProt P08684); assay: Inhibition of human recombinant CYP3A4 expressed in HEK293 cells using dibenzylfluorescein substrate substrate preincubated for 30 mins followed by substrate addition and measured after 60 mins by fluorescence assay relative to control; type: ADME, cell-based
Sequence of Cytochrome P450 3A4 (P08684 whole entry): as the sequence (P08684 whole entry) above
Summary of the method: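 HEK293 cells adapted to suspension and transiently transfected with pcDNA3.1 plasmids carrying the individual CYP; 100×10^3 cells per well in triplicate. Fluorogenic substrate is then added at 5 μM and fluorescence read for 60 min.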

## COc1c(O)cc2oc(-c3ccc(O)cc3)cc(=O)c2c1O [HISPIDULIN]
CYP1A1 [1]
  inhibition at 10 µM: 86%

## COc1c2occc2c(OC)c2c(=O)cc(C)oc12 [KHELLIN]
CYP3A4
  inhibition at 10 µM: 11%
Cytochrome P450 2C19
  IC50: > 10 µM
CYP2D6
  inhibition at 10 µM: 8%
CYP2C9
  inhibition at 10 µM: 12%
Cytochrome P450 2C9
  IC50: > 10 µM
CYP2C19
  inhibition at 10 µM: 8%
CYP1A2
  inhibition at 10 µM: 99%
Cytochrome P450 2D6
  IC50: > 10 µM
Cytochrome P450 1B1
  IC50: 34.6 µM
CYP1A1 [2]
  inhibition at 1 h, 10 µM: 75%
Cytochrome P450 1A1
  IC50: 4.02 µM
  Ki: 3.8 µM
Cytochrome P450 1A2
  IC50: 0.04 µM
  Ki: 0.031 µM
CYP1A1 [1]
  inhibition at 10 µM: 92%
CYP1B1
  inhibition at 10 µM: 5%

## COc1ccc2ccc(=O)oc2c1CC=C(C)C [OSTHOLE]
CYP1A1 [1]
  inhibition at 10 µM: 34%

## CC1(C)O[C@H]1COc1c2ccoc2cc2oc(=O)ccc12 [OXYPEUCEDANIN]
CYP1A1 [1]
  inhibition at 10 µM: 56%

## CC(C)=CCOc1c2occc2cc2ccc(=O)oc12 [PENTOSALEN]
CYP1A1 [1]
  inhibition at 10 µM: 71%

## O=C(/C=C/C=C/c1ccc2c(c1)OCO2)N1CCCCC1 [PIPERINE]
CYP1A1 [1]
  inhibition at 10 µM: 42%

## CC1=CC(=O)c2c(O)cccc2C1=O [PLUMBAGIN]
CYP3A4
  inhibition at 10 µM: 15%
Cytochrome P450 2C19
  IC50: > 10 µM
CYP2D6
  inhibition at 10 µM: 10%
CYP2C9
  inhibition at 10 µM: 11%
Cytochrome P450 3A4
  IC50: > 10 µM
Cytochrome P450 2C9
  IC50: > 10 µM
CYP2C19
  inhibition at 10 µM: 12%
CYP1A2
  inhibition at 10 µM: 55%
Cytochrome P450 2D6
  IC50: > 10 µM
Cytochrome P450 1B1
  IC50: 6.15 µM
CYP1A1 [2]
  inhibition at 1 h, 10 µM: 86%
Cytochrome P450 1A1
  IC50: 2.77 µM
  Ki: 2.56 µM
Cytochrome P450 1A2
  IC50: 2.46 µM
  Ki: 2.36 µM
CYP1B1
  inhibition at 10 µM: 40%

## O=c1ccc2cc3ccoc3cc2o1 [PSORALEN]
CYP1A1 [1]
  inhibition at 10 µM: 69%

## COc1cc2ccc(=O)oc2c2ccoc12 [SPHONDIN]
CYP1A1 [1]
  inhibition at 10 µM: 67%

## O=c1cc(-c2ccc(O)cc2)oc2c([C@@H]3O[C@H](CO)[C@@H](O)[C@H](O)[C@H]3O)c(O)cc(O)c12 [VITEXIN]
CYP1A1 [1]
  inhibition at 10 µM: 42%

## CC1=C(CO)C(=O)O[C@@H]([C@@H](C)[C@H]2CC[C@H]3[C@@H]4C[C@H]5O[C@]56[C@@H](O)C=CC(=O)[C@]6(C)[C@H]4CC[C@]23C)C1 [WITHAFERIN A]
CYP1A1 [1]
  inhibition at 10 µM: 50%
